Assay results from PMC11403393 (RSC Advances, 2024).

Molecular target: α-glucosidase (Saccharomyces cerevisiae, UniProt P53341)
Assay: Kinetic study of α-glucosidase inhibition
Type: biochemical
How it was run: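 Yeast α-glucosidase (0.02 U per well) in 50 mM sodium phosphate, pH 7.0, preincubated with test compound (1.50, 4.00, 8.00 μM, or none) at 37 °C for 15 min. p-Nitrophenyl α-D-glucopyranoside added at 0.1, 0.2, 0.4 or 0.8 mM. A400 followed continuously for 30 min, in triplicate. Analysed by Lineweaver–Burk plot, replot of its slopes against inhibitor concentration, and Dixon plot.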

α-glucosidase, sequence (P53341 whole entry): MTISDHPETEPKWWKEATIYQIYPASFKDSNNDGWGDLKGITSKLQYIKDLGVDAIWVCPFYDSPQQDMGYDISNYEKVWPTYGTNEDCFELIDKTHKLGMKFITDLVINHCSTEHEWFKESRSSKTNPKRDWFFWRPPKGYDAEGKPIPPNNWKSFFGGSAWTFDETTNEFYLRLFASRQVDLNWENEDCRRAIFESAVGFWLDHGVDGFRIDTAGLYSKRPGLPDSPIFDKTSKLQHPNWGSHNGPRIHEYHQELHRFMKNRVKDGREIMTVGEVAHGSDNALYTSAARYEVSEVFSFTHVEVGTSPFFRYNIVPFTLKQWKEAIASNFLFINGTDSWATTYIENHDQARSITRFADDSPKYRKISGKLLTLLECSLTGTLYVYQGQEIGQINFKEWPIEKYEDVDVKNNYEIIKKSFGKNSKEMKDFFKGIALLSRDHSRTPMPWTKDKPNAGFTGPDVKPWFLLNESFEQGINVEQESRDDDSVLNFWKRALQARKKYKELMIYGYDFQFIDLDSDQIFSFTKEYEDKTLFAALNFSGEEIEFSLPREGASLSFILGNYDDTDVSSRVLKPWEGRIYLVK

O=C(Nc1cccc(Cl)c1)Nc1ccccc1N=Cc1cc(Cl)ccc1O [Compound 5h, 1-(2-{[(5-Chloro-2-hydroxybenzylidene)amino]}phenyl)-3-(3-chlorophenyl)urea]
Effect on Km of the enzyme: increases Km | Effect on Vmax of the enzyme: remains constant | Mode (type) of inhibition: competitive mode of inhibition
